Blank lines part the entries; values can stand above or below the molecule they belong to. Activity calls are given as the source filed them. The calls are words filed in the database; no cut-off is given here.
Key:
Papio hamadryas [1] = species on record: Papio hamadryas; test: Activity at baboon liver mitochondrial MAO-B assessed as H2O2 production at 250 uM after 6 to 15 mins pretreated with (R)-deprenyl
Papio hamadryas [2] = species on record: Papio hamadryas; test: Ratio of Vmax to Km for baboon liver mitochondrial MAO-B assessed per mg of protein after 10 mins
In short: (§1)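 Incubation time was set within the linear range for each substrate. Stopped with (R)-deprenyl on ice; peroxidase-coupled spectrophotometric read-out. Rates in nmol/min-mg protein, fitted to Michaelis–Menten. Triplicate or duplicate.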

Papio hamadryas [3] = species on record: Papio hamadryas; test: Activity at baboon liver mitochondrial MAO-B assessed as initial rate of H2O2 production after 10 mins assessed per mg of mitochondrial protein; in short: as §1
Papio hamadryas [4] = species on record: Papio hamadryas; test: Activity at baboon liver mitochondrial MAO-B assessed as initial rate of H2O2 production after 10 mins; in short: as §1
Papio hamadryas [5] = species on record: Papio hamadryas; test: Activity at baboon liver mitochondrial MAO-B assessed as initial rate of H2O2 production after 15 mins; in short: as §1
Mus musculus [6] = test: Neurotoxicity in C57BL/6 mouse assessed as depletion of dopamine level in striatum at 238 umol/kg, ip after 7 days by HPLC-ECD analysis relative to control; format: toxicity, organism-based; conditions: in vivo, 168 h
In short: (§2)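 Saline controls run alongside. Mice killed by cervical dislocation 7 days later. Striatal dopamine measured by HPLC-ECD, means ± SEM.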

Papio hamadryas [7] = species on record: Papio hamadryas; test: Activity at baboon liver mitochondrial MAO-B assessed as initial rate of H2O2 production after 15 mins assessed per mg of mitochondrial protein; in short: as §1
Papio hamadryas [8] = species on record: Papio hamadryas; test: Activity at baboon liver mitochondrial MAO-B assessed as H2O2 production at 250 uM after 15 mins pretreated with MAOB inhibitor (R)-deprenyl
Papio hamadryas [9] = species on record: Papio hamadryas; test: Activity at baboon liver mitochondrial MAO-B assessed as H2O2 production at 250 uM after 15 mins
In short: (§3)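 Baboon liver mitochondria (0.15 mg protein/mL) incubated with substrate and chromogenic solution at 37 °C in 100 mM sodium phosphate, pH 7.4. Reactions stopped at 2.5–20 min with (R)-deprenyl on ice and centrifuged. H2O2 read by peroxidase-coupled spectrophotometric assay against an 11–88 µM calibration. Triplicate, means ± SEM.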

Papio hamadryas [10] = species on record: Papio hamadryas; test: Activity at baboon liver mitochondrial MAO-B assessed as H2O2 production at 500 uM after 20 mins; in short: as §3
Papio hamadryas [11] = species on record: Papio hamadryas; test: Activity at baboon liver mitochondrial MAO-B assessed as H2O2 production at Vmax concentration after 15 mins
Papio hamadryas [12] = species on record: Papio hamadryas; test: Ratio of Vmax to Km for baboon liver mitochondrial MAO-B assessed per mg of protein after 15 mins; in short: as §1
Papio hamadryas [13] = species on record: Papio hamadryas; test: Activity at baboon liver mitochondrial MAO-B assessed as H2O2 production at 250 uM after 20 mins; in short: as §3
Papio hamadryas [14] = species on record: Papio hamadryas; test: Ratio of Vmax to Km for baboon liver mitochondrial MAO-B assessed per mg of protein after 20 mins; in short: as §1
Papio hamadryas [15] = species on record: Papio hamadryas; test: Activity at baboon liver mitochondrial MAO-B assessed as initial rate of H2O2 production after 20 mins; in short: as §1
Papio hamadryas [16] = species on record: Papio hamadryas; test: Activity at baboon liver mitochondrial MAO-B assessed as initial rate of H2O2 production after 20 mins assessed per mg of mitochondrial protein; in short: as §1
Papio hamadryas [17] = species on record: Papio hamadryas; test: Activity at baboon liver mitochondrial MAO-B assessed as H2O2 production at 500 uM after 20 mins pretreated with MAOB inhibitor (R)-deprenyl
Papio hamadryas [18] = species on record: Papio hamadryas; test: Activity at baboon liver mitochondrial MAO-B assessed as H2O2 production at Vmax concentration after 20 mins
Papio hamadryas [19] = species on record: Papio hamadryas; test: Activity at baboon liver mitochondrial MAO-B assessed as initial rate of H2O2 production after 8 mins assessed per mg of mitochondrial protein
In short: (§4)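 Baboon liver mitochondria stored at −70 °C and diluted with phosphate buffer containing 50% glycerol. MAO-B at 0.15 mg protein/mL in 100 mM sodium phosphate, pH 7.4, 37 °C, with eight substrate concentrations spanning two orders of magnitude. Incubation lasted 6 or 8 min (linear period). Stopped with (R)-deprenyl on ice, then centrifuged. H2O2 measured by peroxidase-coupled spectrophotometry against an 11–88 µM calibration. Duplicates; Michaelis–Menten fit gave Km, Vmax (nmol/min-mg), Vmax/Km.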

Papio hamadryas [20] = species on record: Papio hamadryas; test: Ratio of Vmax to Km for baboon liver mitochondrial MAO-B assessed per mg of protein after 8 mins; in short: as §4
Papio hamadryas [21] = species on record: Papio hamadryas; test: Activity at baboon liver mitochondrial MAO-B assessed as initial rate of H2O2 production after 8 mins; in short: as §4
Papio hamadryas [22] = species on record: Papio hamadryas; test: Activity at baboon liver mitochondrial MAO-B assessed as H2O2 production at 500 uM after 6 to 15 mins pretreated with (R)-deprenyl
In short: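 Mitochondria (0.3 mg protein/mL) were preincubated with (R)-deprenyl at 37 °C in 100 mM sodium phosphate, pH 7.4. They were then added to 500 µM substrate to give 0.15 mg protein/mL, with chromogenic solution, at 37 °C. Reactions were stopped with (R)-deprenyl, and H2O2 was measured by peroxidase-coupled spectrophotometry. Values were compared with fully active controls preincubated without inactivator.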

Papio hamadryas [23] = species on record: Papio hamadryas; test: Activity at baboon liver mitochondrial MAO-B assessed as initial rate of H2O2 production after 6 mins assessed per mg of mitochondrial protein; in short: as §4
Papio hamadryas [24] = species on record: Papio hamadryas; test: Ratio of Vmax to Km for baboon liver mitochondrial MAO-B assessed per mg of protein after 6 mins; in short: as §4
Papio hamadryas [25] = species on record: Papio hamadryas; test: Activity at baboon liver mitochondrial MAO-B assessed as initial rate of H2O2 production after 6 mins; in short: as §4
Papio hamadryas [26] = species on record: Papio hamadryas; test: Ratio of Vmax to Km for baboon liver mitochondrial MAO-B assessed per mg of protein after 12.5 mins
In short: (§5)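 Baboon liver mitochondrial fraction (0.15 mg protein/mL; protein by Bradford) was incubated with substrate in 100 mM sodium phosphate, pH 7.4, at 37 °C for 12.5 min. (R)-Deprenyl (5 mM stock) was added and the samples were placed on ice, then centrifuged. H2O2 was read by peroxidase-coupled spectrophotometry against an 11–88 µM calibration. Initial rates were taken at eight substrate levels, in duplicate. Km and Vmax came from a Michaelis–Menten fit, with rates as nmol H2O2/min-mg protein.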

Papio hamadryas [27] = species on record: Papio hamadryas; test: Activity at baboon liver mitochondrial MAO-B assessed as initial rate of H2O2 production after 12.5 mins assessed per mg of mitochondrial protein; in short: as §5
Papio hamadryas [28] = species on record: Papio hamadryas; test: Activity at baboon liver mitochondrial MAO-B assessed as initial rate of H2O2 production after 12.5 mins; in short: as §5
Mus musculus [29] = test: Neurotoxicity in C57BL/6 mouse assessed as depletion of dopamine level in striatum at 167 umol/kg, ip after 7 days by HPLC-ECD analysis relative to control; format: toxicity, organism-based; conditions: in vivo, 168 h; in short: as §2

SMILES: CN1CC=C(c2cccn2C)CC1
Activity (Papio hamadryas [1]): 5%
Vmax/Km (Papio hamadryas [2]): 0.51 min⁻¹
Vmax (Papio hamadryas [3]): 22.2 nmol/min
Km (Papio hamadryas [4]): 43.4 µM

SMILES: CN1CC2CC2(c2ccccc2)C1.O=C(O)C(=O)O (racemic)
Km (Papio hamadryas [5]): 148 µM
Activity (Mus musculus [6]): 111%
Vmax (Papio hamadryas [7]): 16.9 nmol/min
Activity (Papio hamadryas [8]): 1.79 µM
Activity (Papio hamadryas [9]): 27.3 µM
Activity (Papio hamadryas [10]): Active
Activity (Papio hamadryas [11]): 6%
Vmax/Km (Papio hamadryas [12]): 0.11 min⁻¹
Activity (Papio hamadryas [13]): Active

SMILES: CN1CC=C(c2ccccc2)C1
Vmax/Km (Papio hamadryas [2]): 0.28 min⁻¹
Vmax (Papio hamadryas [3]): 27.9 nmol/min
Km (Papio hamadryas [4]): 100 µM

SMILES: CN1CCC(c2ccccc2)C1.O=C(O)C(=O)O (racemic)
Activity (Mus musculus [6]): 99%
Vmax/Km (Papio hamadryas [14]): 0.04 min⁻¹
Km (Papio hamadryas [15]): 234 µM
Vmax (Papio hamadryas [16]): 8.37 nmol/min
Activity (Papio hamadryas [17]): 1.92 µM
Activity (Papio hamadryas [18]): 6%
Activity (Papio hamadryas [13]): Active

Vmax (Papio hamadryas [19]): 42.4 nmol/min/mg
Vmax/Km (Papio hamadryas [20]): 0.17 min⁻¹
Km (Papio hamadryas [21]): 249 µM
Activity (Papio hamadryas [22]): 5%
SMILES: NCc1ccccc1

SMILES: CN1CCC(c2ccccc2)CC1
Vmax (Papio hamadryas [7]): inactive

Vmax (Papio hamadryas [23]): 50 nmol/min/mg
Vmax/Km (Papio hamadryas [24]): 0.85 min⁻¹
Activity (Papio hamadryas [22]): 5%
Km (Papio hamadryas [25]): 58.9 µM
SMILES: NCCC(=O)c1ccccc1N

SMILES: CN1CC=C(c2ccccc2)CC1.Cl
Vmax/Km (Papio hamadryas [26]): 0.14 min⁻¹
Vmax (Papio hamadryas [27]): 11.7 nmol/min
Km (Papio hamadryas [28]): 81.8 µM
Activity (Mus musculus [29]): 27%
Activity (Papio hamadryas [22]): 5%

From ChEMBL document CHEMBL1165916, “Interactions of 1-methyl-3-phenylpyrrolidine and 3-methyl-1-phenyl-3-azabicyclo[3.1.0]hexane with monoamine oxidase B” (Bioorg Med Chem, 2010)
